# Most compounds without a hit are left out; they make up all but 4.8% or so of the library.
# SF-1 act = activators of human nuclear receptor SF-1; Q13285; 65,000 tested, 1.9% active; CHO-K1 Gal4-SF-1 LBD luciferase reporter; % increase over DMSO SF-1-specific signal; activation, % at 10 µM;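 active = activation above the mean activation of all tested compounds plus 3 SD, cut at about 50% in these data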
# Target sequence (Q13285 whole entry, looked up, the tested form may be a part): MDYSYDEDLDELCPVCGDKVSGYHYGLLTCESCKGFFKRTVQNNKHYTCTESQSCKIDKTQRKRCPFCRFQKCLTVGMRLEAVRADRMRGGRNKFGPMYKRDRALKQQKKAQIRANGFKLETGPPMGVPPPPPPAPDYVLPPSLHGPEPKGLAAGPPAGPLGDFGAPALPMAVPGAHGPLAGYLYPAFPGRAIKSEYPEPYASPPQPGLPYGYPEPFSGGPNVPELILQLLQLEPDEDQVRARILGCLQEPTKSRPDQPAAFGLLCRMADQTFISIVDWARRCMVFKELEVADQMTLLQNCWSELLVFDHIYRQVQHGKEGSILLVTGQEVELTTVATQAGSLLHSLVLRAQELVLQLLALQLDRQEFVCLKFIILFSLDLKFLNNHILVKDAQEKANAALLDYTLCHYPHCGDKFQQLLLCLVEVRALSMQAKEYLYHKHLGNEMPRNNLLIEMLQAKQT
#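 Material: CHO-K1 cells with Gal4–hSF-1 LBD chimera plus Gal4-driven luciferase / Input: 4,000 CHO-K1 cells per well / Incubation: compound exposure 20 h at 37 °C / Signal: luminescence read 15 min after SteadyLite luciferase reagent, after room-temperature equilibration / Read-out: percent activation versus DMSO / Benchmarks: DMSO negative control and −SF1 background wells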
# RORa activator = activates the human nuclear receptor RORA. P35398. CHO-K1 Gal4-RORA LBD luciferase reporter, luminescence; percent increase over mock-subtracted basal signal. activation, % at 10 µM. AID 560. 65,000 tested, 1.5% active;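 active = activation above the mean of all tested compounds plus 3 SD, cut at about 49% in these data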;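 note: 0% = DMSO-treated RORA cells and 100% = added signal equal to DMSO minus mock-transfected cells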
# ERb SRC1 inh = ER-beta (human) coactivator binding inhibition; inhibition, % at 25.6 µM; 86,000 tested, 1.3% active; Q92731; TR-FRET ER-beta LBD / SRC1-Cy5 peptide binding; receptor agonist-loaded with 1 µM estradiol;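 active = compounds whose percent inhibition of the receptor-coactivator binding signal exceeds about 50% in the single-dose screen, limit read from the data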;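 note: 0% = receptor plus peptide wells without compound and 100% = peptide-only wells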
# PTK2B oligo ant = antagonists of human Pyk2 oligomerization; Q293 cells, Pyk2 FERM NanoBiT luminescence; hits give low values; z-score (the deposit names both 25 µM and 10 µM); 99,000 tested, 0.83% active; AID 1347419;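 active = Z-score of -3 or lower, scaled per plate to the spread of control and sample wells; inactive = z-score above -3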;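 note: negative z-score means lost luminescence so less FERM oligomerization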
# ERa coact inh = blocks coactivator binding to human estrogen receptor alpha | AID 629 | TR-FRET ER-alpha LBD / SRC-1 peptide, estradiol-bound | inhibition, % at 25.6 µM | P03372 | 86,000 tested, 1.7% active; in the data active = inhibition above about 50%;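 note: 0% = receptor plus peptide control and 100% = peptide only without receptor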
# ERa SRC1 pot = enhances coactivator binding to human estrogen receptor alpha; P03372; TR-FRET ERalpha-LBD/SRC-Cy5 coactivator binding, 2 h; 100 = basal binding, no effect; coactivator binding (% of control), % at 25.6 µM; 86,000 tested, 1.3% active; in the data active = activity above about 200%;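 note: binding measured in presence of low estradiol as agonist stimulus; 0% = peptide alone without receptor and 100% = receptor with peptide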
# Starred values were filed as active, the others as inactive; . = no result shown; + = active, no number; [ ] = remark or other dose.
SMILES,SF-1 act,RORa activator,ERb SRC1 inh,PTK2B oligo ant,ERa coact inh,ERa SRC1 pot
Cc1sc2ncnc(SCC(=O)c3ccc(Cl)s3)c2c1C,.,.,-2.7,.,-0.4,243.1*
c1coc(-c2nc3ccccc3nc2-c2ccco2)c1,5.4,2.6,93.2*[fluorescence artefact?],-0.66,83.7*[fluorescence artefact?],28.3
Nc1nnnn1/N=C/c1cccc(OCc2ccccc2Cl)c1,.,.,-6.2,0.82,-8.8,115.0
CCOC(=O)N1CCC(Nc2c(N3CCN(c4cccc(C(F)(F)F)c4)CC3)c(=O)c2=O)CC1,-19.9,15.3,62.8*[fluorescence artefact?],-0.14,-5.5,98.9
Cc1ccc(-c2noc(CSc3nc(N)cc(N)n3)n2)cc1,61.4*,58.1*,2.4,-0.24,6.3,97.2
CN(CCC(=O)Nc1ccc(Br)cc1)Cc1ccccc1,.,.,-5.5,0.2,-2.6,114.5
COc1ccc2c(C)c(C(=O)NCC(C)O)oc2c1OC (configuration not stated),.,.,.,1.53,.,.
Cc1[nH]n(-c2c(Cl)cc(Cl)cc2Cl)c(=O)c1C=Nc1ccc(S(=O)(=O)N2CCOCC2)cc1,.,.,.,-0.22,.,.
CCOC(=O)C(CC)n1cnc2c(oc3ccccc32)c1=O (configuration not stated),-14.8,-4.8,.,0.21,.,.
Cc1csc(NC(=O)CSc2nnc(Cn3c(=O)sc4ccccc43)n2-c2ccccc2)n1,4.1,-4.9,0.1,.,-10.0,123.3
Cc1ccc(C)c(N2CCN(C(=O)c3ccc4nc(-c5ccco5)c(-c5ccco5)nc4c3)CC2)c1,.,.,42.7,-1.04,27.2,55.8
O=C(Cc1ccc(S(=O)(=O)N2CCOCC2)s1)Nc1nc2c(s1)CCCC2,.,.,81.3*[fluorescence artefact?],-0.64,82.8*,23.1
COc1ccc(C2Oc3ccccc3C3=C2C(c2cccs2)n2ncnc2N3)cc1 (configuration not stated),.,.,-5.4,-3.68*,-3.6,101.7
CS(=O)(=O)NCCSc1nnnn1-c1ccccc1,-10.6,-7.3,-8.0,1.13,-4.1,109.3
COc1ccc(OC)c(S(=O)(=O)Nc2ccc(Oc3ccccc3)cc2)c1,.,.,11.4,-3.64*,-3.3,100.3
CC1=CC(C)=Nc2ccccc2N1,.,.,-10.6,-0.61,-3.3,103.2
CC1=C(C(=O)NC2CCC(C)CC2)C2(CCC(C)CC2)OC1=O (configuration not stated),-7.0,-4.1,-8.4,.,-13.8,101.5
Cn1c(=O)[nH]c(=O)c2c1nc1n2CCN1Cc1ccccc1,.,.,.,0.45,.,.
COc1ccccc1-c1nn2c(-c3ccco3)nnc2s1,59.1*,36.2,21.1,0.36,31.1,91.6
Cc1ccccc1-c1nnc(SCc2ccccc2F)o1,90.5*,75.2*,-7.6,-0.83,4.3,128.2
Cc1nn(-c2ccccc2)c(C)c1C(=O)OCC(=O)N1CCN(S(=O)(=O)c2ccccc2)CC1,6.1,-4.4,-11.2,0.31,-10.4,106.2
O=C(Nc1ccc(-c2nc3ncccc3o2)cc1)c1ccco1,63.3*,42.2,36.3,0.23,34.4,82.6
CCC(=O)Nc1ccc2oc(-c3ccccc3Br)nc2c1,20.2,28.5,9.4,-2.48,16.3,103.2
N#Cc1c(NC(=O)CCN2C(=O)c3ccccc3C2=O)oc(-c2ccccc2)c1-c1ccccc1,-8.7,-13.1,.,0.38,.,.
COc1nc2ccccc2cc1-c1noc(-c2cccnc2)n1,7.5,35.4,15.6,.,17.2,214.7*[fluorescence artefact?]
SMILES,SF-1 act,RORa activator,ERb SRC1 inh,PTK2B oligo ant,ERa coact inh,ERa SRC1 pot
CN(C)CCCNc1cn[nH]c(=O)c1Cl,.,.,1.2,0.24,-8.3,146.5
CC1CC(C)CN(S(=O)(=O)c2ccccc2[N+](=O)[O-])C1 (configuration not stated),.,.,.,-0.65,.,.
N#C/C(=C/c1ccc(Sc2nc3ccccc3[nH]2)o1)c1cccc(Br)c1,.,.,0.1,-3.11*,20.0,96.1
COCCn1c(C)cc(C(=O)CSc2ccc3ccccc3n2)c1C,.,.,.,0.97,.,.
COCCn1c(C)cc(C(=O)CSc2nc(C)nc3sc4c(c23)CCC4)c1C,-17.3,-8.6,6.8,0.33,-6.2,369.9*[fluorescence artefact?]
O=c1[nH]cnc2cc(-c3ccccc3)sc12,56.0*,18.3,.,-0.4,.,.
CCCc1nc(SCC(=O)Nc2nnc(CC)s2)c2c(C)c(C)sc2n1,.,.,.,-3.68*,.,.
CC(CCc1ccccc1)NC(=O)C1CCN(S(=O)(=O)N2CCOCC2)CC1 (configuration not stated),.,.,.,0.21,.,.
O=S1(=O)N=C(N2CCOCC2)c2ccccc21,13.1,11.5,-15.2,1.36,0.0,108.4
c1csc(Cc2nn3c(-c4n[nH]c5c4CCC5)nnc3s2)c1,2.4,-2.8,62.3*,-1.75,86.7*[fluorescence artefact?],27.3
COc1cc(NC(=O)Cc2ccc(Cl)cc2)ccc1NC(=O)c1ccco1,-0.4,3.6,0.6,-1.35,10.5,113.3
Cc1ccc(C(=O)c2c(NC(=O)c3cccnc3)sc3c2CCCC3)cc1,.,.,.,-1.69,.,.
O=C(CSc1ncnc2c1oc1ccccc12)Nc1ccc2c(c1)OCCO2,-7.4,5.2,56.9*[fluorescence artefact?],-2.13,42.8,764.6*[fluorescence artefact?]
COc1ccc(OCC(=O)OCCN2C(=O)c3ccccc3C2=O)cc1,-3.4,-4.3,42.2,0.1,59.2*[fluorescence artefact?],115.9
COc1nc(-c2ccccc2)ccc1-c1noc(-c2cccnc2)n1,10.4,12.8,14.4,-0.19,29.1,487.2*[fluorescence artefact?]
O=C(Nc1ccc2nc(-c3cccs3)[nH]c2c1)c1cccs1,33.5,30.7,20.9,0.01,-3.2,88.6
COc1ccc2cc3cc(C(=O)Nc4ccc5c(c4)OCCO5)oc3nc2c1,-12.9,12.8,37.7,0.1,70.9*[fluorescence artefact?],208.6*
COc1ccc(C/C(=N\O)c2ccc(OC)cc2)cc1,.,.,-3.8,-1.59,-3.6,92.2
Cc1cc(C)n(-c2nc3ccccc3c(=O)n2OCCOc2ccccc2)n1,-5.5,9.4,55.6*[fluorescence artefact?],1.44,7.3,32.6
CCOc1ccc(S(=O)(=O)NCCCN2CCOCC2)cc1,.,.,-1.3,0.21,9.8,112.7
O=C1C2CC=C(Cl)CC2C(=O)N1CCCCCCN1C(=O)C2CC=C(Cl)CC2C1=O (configuration not stated),.,.,43.9,-1.3,56.0*,195.3

# Screens (PubChem)
